Experimental findings from ChEMBL document CHEMBL4431385, “Substituted tetracyclic indole core derivatives of HCV NS5A inhibitor MK-8742” (Bioorg Med Chem Lett, 2016) are described below.

In experiment [1] the target is T1, Nonstructural protein 5A (Hepatitis C virus) (UniProt Q5L478).
T1 sequence (whole entry): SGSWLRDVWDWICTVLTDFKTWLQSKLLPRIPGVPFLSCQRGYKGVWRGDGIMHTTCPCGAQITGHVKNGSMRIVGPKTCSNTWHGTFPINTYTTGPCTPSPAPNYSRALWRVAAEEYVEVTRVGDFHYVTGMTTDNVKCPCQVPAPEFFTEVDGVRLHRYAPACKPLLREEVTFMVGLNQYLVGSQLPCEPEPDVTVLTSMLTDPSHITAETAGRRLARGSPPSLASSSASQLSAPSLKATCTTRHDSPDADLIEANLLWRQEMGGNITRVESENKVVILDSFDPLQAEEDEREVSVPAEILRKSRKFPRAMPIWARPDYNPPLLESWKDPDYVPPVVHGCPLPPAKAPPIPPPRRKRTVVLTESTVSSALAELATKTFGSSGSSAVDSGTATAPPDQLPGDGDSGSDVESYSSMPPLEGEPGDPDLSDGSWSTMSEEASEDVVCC
The experiment is described as follows: Inhibition of HCV GT1a NS5A assessed as suppression of replicon RNA level by real-time PCR analysis. Conditions: Hepatitis C virus subtype 1a. (Replicon systems follow genome replication, usually without infectious particles.)

For experiment [2], the target named is T1, Nonstructural protein 5A (Hepatitis C virus). The experiment in a line: Inhibition of HCV GT1b NS5A assessed as suppression of replicon RNA level by real-time PCR analysis. Conditions: Hepatitis C virus subtype 1b.
Experiment [3] has the same target. The experiment in a line: Inhibition of HCV GT2a NS5A assessed as suppression of replicon RNA level by real-time PCR analysis. Conditions: Hepatitis C virus subtype 2a.
For experiment [4] the target is unchanged. The experiment is described as follows: Inhibition of HCV GT2b NS5A assessed as suppression of replicon RNA level by real-time PCR analysis. Conditions: Hepatitis C virus subtype 2b. Summed up: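 GT2b replicon, which carries the naturally occurring NS5A 31M resistance-associated variant; potency given as EC90 in nM.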
The target is the same in experiment [5]. The experiment in a line: Inhibition of HCV GT3a NS5A assessed as suppression of replicon RNA level by real-time PCR analysis. Conditions: Hepatitis C virus subtype 3a.
Experiment [6] shares this target. The experiment in a line: Inhibition of HCV GT4a NS5A assessed as suppression of replicon RNA level by real-time PCR analysis. The settings on record: Hepatitis C virus subtype 4a.
Experiment [7] relates to T2, Nonstructural protein 5A (Hepatitis C virus), Q5L478 [Y93H].
T2 sequence (whole entry): T1 sequence (whole entry) with Y93H
The experiment is described as follows: Inhibition of HCV GT1a NS5A Y93H mutant assessed as suppression of replicon RNA level by real-time PCR analysis. Conditions: Hepatitis C virus subtype 1a.

The test system of experiment [8] is Nonstructural protein 5A (Hepatitis C virus), Q5L478 [UNDEFINED MUTATION]. The experiment in a line: Inhibition of HCV GT1a NS5A L31V mutant assessed as suppression of replicon RNA level by real-time PCR analysis. The settings on record: Hepatitis C virus subtype 1a.

Molecules are shown by their SMILES. Positions count from the first letter of the chain named.

Take `COC(=O)N[C@H](C(=O)N1CCC[C@H]1c1ncc(-c2ccc3c(c2)OCn2c-3cc3cc(-c4cnc([C@@H]5CCCN5C(=O)[C@@H](NC(=O)OC)C(C)C)[nH]4)ccc32)[nH]1)C(C)C`: the concentration for an effect of 90% (EC90) came to 0.02 nM in experiment [1]; 0.02 nM in experiment [2]; 0.02 nM in experiment [3]; 76 nM in experiment [4]; 1 nM in experiment [5]; 0.2 nM in experiment [6]. The EC90 in experiment [7] came out at 100 nM; in experiment [8] it was 7 nM.
As to `COC(=O)N[C@H](C(=O)N1CCC[C@H]1c1ncc(-c2ccc3c(c2)O[C@@H](c2ccccc2)n2c-3c(F)c3cc(-c4cnc([C@@H]5CCCN5C(=O)[C@@H](NC(=O)OC)C(C)C)[nH]4)ccc32)[nH]1)C(C)C`, the EC90 in experiment [1] amounted to 0.007 nM; in experiment [2], 0.007 nM; in experiment [3], 0.004 nM; in experiment [4], 15 nM; in experiment [5], 0.3 nM; in experiment [6], 0.06 nM. Also, the EC90 in experiment [7] came to 25 nM; in experiment [8], 0.7 nM.
Turning to `COC(=O)N[C@H](C(=O)N1CCC[C@H]1c1ncc(-c2cc(F)c3c(c2)O[C@@H](c2ccccc2)n2c-3c(Cl)c3cc(-c4cnc([C@@H]5CCCN5C(=O)[C@@H](NC(=O)OC)C(C)C)[nH]4)ccc32)[nH]1)C(C)C`, the EC90 in experiment [1] amounted to 0.02 nM; in experiment [2], 0.006 nM; in experiment [3], 0.03 nM; in experiment [4], 42 nM; in experiment [5], 2 nM; in experiment [6] it was 0.04 nM. The EC90 in experiment [7] is 51 nM; in experiment [8], 0.4 nM.
Consider `COC(=O)N[C@H](C(=O)N1CCC[C@H]1c1ncc(-c2ccc3c(c2)c(F)c2n3C(c3ccccc3)Oc3cc(-c4cnc([C@@H]5C[C@@H](F)CN5C(=O)[C@@H](NC(=O)OC)C(C)C)[nH]4)ccc3-2)[nH]1)C(C)C` (stereo partly drawn), for which the EC90 turned out to be 0.002 nM in experiment [1]; 0.001 nM in experiment [2]; 0.003 nM in experiment [3]; 33 nM in experiment [4]; 0.2 nM in experiment [5]; 0.04 nM in experiment [6]. Also, the EC90 in experiment [7] was 2 nM; in experiment [8], 1 nM.
Consider `COC(=O)N[C@H](C(=O)N1C[C@H](F)C[C@H]1c1ncc(-c2ccc3c(c2)OC(c2ccccc2)n2c-3cc3cc(-c4cnc([C@@H]5C[C@@H](F)CN5C(=O)[C@@H](NC(=O)OC)C(C)C)[nH]4)ccc32)[nH]1)C(C)C` (mixture of isomers), for which the concentration for an effect of 90% (EC90) in experiment [1] was found to be 0.01 nM; in experiment [2], 0.004 nM; in experiment [3], 0.7 nM; in experiment [4] it was 63 nM; in experiment [5], 2 nM; in experiment [6], 0.2 nM. Moreover, the EC90 in experiment [7] was determined as 2 nM; in experiment [8] it was 10 nM.
For the molecule `COC(=O)N[C@H](C(=O)N1CCC[C@H]1c1ncc(-c2ccc3c(c2)OCn2c-3c(Cc3ccccc3)c3cc(-c4cnc([C@@H]5CCCN5C(=O)[C@@H](NC(=O)OC)C(C)C)[nH]4)ccc32)[nH]1)C(C)C`, the EC90 in experiment [1] stood at 0.1 nM; in experiment [2] it was 0.01 nM; in experiment [4], 28 nM; in experiment [7] it was 187 nM; in experiment [8], 9 nM.
Turning to `COC(=O)N[C@H](C(=O)N1CCC[C@H]1c1ncc(-c2ccc3c(c2)OC(c2ccccc2)n2c-3c(F)c3cc(-c4cnc([C@@H]5C[C@@H](F)CN5C(=O)[C@@H](NC(=O)OC)C(C)C)[nH]4)ccc32)[nH]1)C(C)C` (mixture of isomers), the EC90 in experiment [1] was 0.005 nM; in experiment [2] it was 0.003 nM; in experiment [3] it was 0.03 nM; in experiment [5] it was 2 nM; in experiment [6], 0.1 nM; in experiment [7] it was 2 nM. Further, the EC90 in experiment [8] was 2 nM.
Regarding `COC(=O)N[C@H](C(=O)N1C[C@H](F)C[C@H]1c1ncc(-c2cc(F)c3c(c2)OC(c2cccc(OC(F)(F)F)c2)n2c-3cc3cc(-c4cnc([C@@H]5C[C@@H](F)CN5C(=O)[C@@H](NC(=O)OC)C(C)C)[nH]4)ccc32)[nH]1)C(C)C` (stereo partly drawn), the 90% effect concentration (EC90) in experiment [1] stood at 0.006 nM; in experiment [2], 0.005 nM; in experiment [4], 52 nM; in experiment [7] it was 0.2 nM; in experiment [8], 7 nM.
`COC(=O)N[C@H](C(=O)N1C[C@H](F)C[C@H]1c1ncc(-c2cc(F)c3c(c2)OC(c2cccc(OC)c2)n2c-3cc3cc(-c4cnc([C@@H]5C[C@@H](F)CN5C(=O)[C@@H](NC(=O)OC)C(C)C)[nH]4)ccc32)[nH]1)C(C)C` (stereo partly drawn): the EC90 in experiment [1] came to 0.006 nM; in experiment [2], 0.007 nM; in experiment [4], 39 nM; in experiment [7], 0.07 nM; in experiment [8], 2 nM.
On to `COC(=O)N[C@H](C(=O)N1CCC[C@H]1c1nc(-c2ccc3c(c2)O[C@@H](c2ccccc2)n2c-3cc3cc(-c4c[nH]c([C@@H]5CCCN5C(=O)[C@@H](NC(=O)OC)C(C)C)n4)ccc32)c[nH]1)C(C)C`, for which the EC90 in experiment [3] came out at 0.019 nM; in experiment [5] it was 0.12 nM; in experiment [6], 0.016 nM.
As to `COC(=O)N[C@H](C(=O)N1CCC[C@H]1c1ncc(-c2ccc3c(c2)cc2n3[C@H](c3ccccc3)Oc3cc(-c4cnc([C@@H]5CCCN5C(=O)[C@@H](NC(=O)OC)C(C)C)[nH]4)c(F)cc3-2)[nH]1)C(C)C`, the EC90 was 0.003 nM in experiment [1]; 0.003 nM in experiment [2]; 0.003 nM in experiment [3]; above 100 nM in experiment [4]; 1 nM in experiment [5]; 0.02 nM in experiment [6]. The EC90 turned out to be 62 nM in experiment [7] and 1 nM in experiment [8].
Consider `COC(=O)N[C@H](C(=O)N1CCC[C@H]1c1ncc(-c2ccc3c(c2)cc2n3C(c3ccc(OC(F)(F)F)cc3)Oc3cc(-c4cnc([C@@H]5C[C@@H](F)CN5C(=O)[C@@H](NC(=O)OC)C(C)C)[nH]4)cc(F)c3-2)[nH]1)C(C)C` (stereo partly drawn), for which the EC90 in experiment [1] was found to be 0.03 nM; in experiment [2], 0.008 nM; in experiment [4], 13 nM; in experiment [7] it was 0.3 nM.
For the molecule `COC(=O)N[C@H](C(=O)N1CCC[C@H]1c1ncc(-c2cc(F)c3c(c2)OC(c2ccccc2)n2c-3cc3cc(-c4cnc([C@@H]5C[C@@H](F)CN5C(=O)[C@@H](NC(=O)OC)C(C)C)[nH]4)ccc32)[nH]1)C(C)C` (mixture of isomers), the EC90 in experiment [1] was determined as 0.003 nM; in experiment [2] it was 0.003 nM; in experiment [3] it was 0.01 nM; in experiment [4], 32 nM; in experiment [5], 0.3 nM; in experiment [6], 0.05 nM. The EC90 in experiment [7] came to 4 nM; in experiment [8] it was 2 nM.
Turning to `COC(=O)N[C@H](C(=O)N1CCC[C@H]1c1ncc(-c2ccc3c(c2)OCn2c-3c(-c3ccccc3)c3cc(-c4cnc([C@@H]5CCCN5C(=O)[C@@H](NC(=O)OC)C(C)C)[nH]4)ccc32)[nH]1)C(C)C`, the EC90 in experiment [1] came out at 0.09 nM; in experiment [2], 0.004 nM; in experiment [3] it was 0.01 nM; in experiment [4] it was 204 nM; in experiment [5] it was 3 nM; in experiment [6], 0.09 nM. The figures for the EC90 in experiment [7] and in experiment [8] were 5000 nM and 4 nM, respectively.
`CCCCOc1cccc(C2Oc3cc(-c4cnc([C@@H]5C[C@@H](F)CN5C(=O)[C@@H](NC(=O)OC)C(C)C)[nH]4)cc(F)c3-c3cc4cc(-c5cnc([C@@H]6C[C@@H](F)CN6C(=O)[C@@H](NC(=O)OC)C(C)C)[nH]5)ccc4n32)c1` (stereo partly drawn): the EC90 in experiment [2] is 0.008 nM; in experiment [4], 126 nM; in experiment [7], 0.1 nM; in experiment [8], 4 nM.
Take `COC(=O)N[C@H](C(=O)N1CCC[C@H]1c1ncc(-c2ccc3c(c2)cc2n3C(c3cccc(OC)c3)Oc3cc(-c4cnc([C@@H]5C[C@@H](F)CN5C(=O)[C@@H](NC(=O)OC)C(C)C)[nH]4)cc(F)c3-2)[nH]1)C(C)C` (stereo partly drawn): the EC90 came to 0.002 nM in experiment [1]; 0.007 nM in experiment [2]; 19 nM in experiment [4]; 0.1 nM in experiment [5]; 0.6 nM in experiment [7]; 0.3 nM in experiment [8].

What is called EC90 is the concentration needed for an effect of 90%.
